{"source": "EPA's CvTdb concentration-time database", "key": {"Rat [1]": {"tested_on": "Rat", "assay": "concentration in plasma after dosing", "conditions": "dosed: 2-Hydroxy-4-methoxybenzophenone, 100 mg/kg, oral, Male, F344"}, "Rat [2]": {"tested_on": "Rat", "assay": "concentration in plasma after dosing", "conditions": "dosed: 2-Hydroxy-4-methoxybenzophenone, 500 mg/kg, oral, Female, F344"}, "Mouse": {"tested_on": "Mouse", "assay": "concentration in plasma after dosing", "conditions": "3 h; dosed: 2-Hydroxy-4-methoxybenzophenone; 250 mg/kg; oral; Female; B6C3F1"}, "Rat [3]": {"tested_on": "Rat", "assay": "concentration in plasma after dosing", "conditions": "5 min; dosed: Nitrite; 20 mg/kg; iv; Male; F344"}, "Rat [4]": {"tested_on": "Rat", "assay": "concentration in plasma after dosing", "conditions": "10 min; dosed: Nitrite; 40 mg/kg; oral; Male; F344"}, "Rat [5]": {"tested_on": "Rat", "assay": "concentration in plasma after dosing", "conditions": "5 min; dosed: Nitrite; 40 mg/kg; oral; Female; F344"}, "Rat [6]": {"tested_on": "Rat", "assay": "concentration in plasma after dosing", "conditions": "0.5 h; dosed: Nitrite; 40 mg/kg; oral; Female; F344"}, "Rat [7]": {"tested_on": "Rat", "assay": "concentration in plasma after dosing", "conditions": "dosed: Nitrite, 20 mg/kg, iv, Male, F344"}, "Rat [8]": {"tested_on": "Rat", "assay": "concentration in plasma after dosing", "conditions": "10 min; dosed: Nitrite; 40 mg/kg; oral; Female; F344"}, "Rat [9]": {"tested_on": "Rat", "assay": "concentration in liver after dosing", "conditions": "0.5 h; dosed: Fluorotelomer alcohol 8+2; 80 mg/kg; oral; Female; Harlan Sprague Dawley"}, "Rat [10]": {"tested_on": "Rat", "assay": "concentration in liver after dosing", "conditions": "24 h; dosed: Perfluorooctanoic acid; 80 mg/kg; oral; Female; Harlan Sprague Dawley"}, "Rat [11]": {"tested_on": "Rat", "assay": "concentration in liver after dosing", "conditions": "3 h; dosed: Perfluorooctanoic acid; 12 mg/kg; oral; Male; Harlan Sprague Dawley"}, "Rat [12]": {"tested_on": "Rat", "assay": "concentration in liver after dosing", "conditions": "0.5 h; dosed: Fluorotelomer alcohol 8+2; 24 mg/kg; oral; Male; Harlan Sprague Dawley"}, "Rat [13]": {"tested_on": "Rat", "assay": "concentration in liver after dosing", "conditions": "12 h; dosed: Perfluorooctanoic acid; 80 mg/kg; oral; Female; Harlan Sprague Dawley"}, "Rat [14]": {"tested_on": "Rat", "assay": "concentration in kidney after dosing", "conditions": "12 h; dosed: Fluorotelomer alcohol 8+2; 24 mg/kg; oral; Male; Harlan Sprague Dawley"}, "Rat [15]": {"tested_on": "Rat", "assay": "concentration in kidney after dosing", "conditions": "6 h; dosed: Perfluorooctanoic acid; 80 mg/kg; oral; Female; Harlan Sprague Dawley"}, "Rat [16]": {"tested_on": "Rat", "assay": "concentration in kidney after dosing", "conditions": "6 h; dosed: Perfluorooctanoic acid; 12 mg/kg; oral; Male; Harlan Sprague Dawley"}, "Rat [17]": {"tested_on": "Rat", "assay": "concentration in kidney after dosing", "conditions": "3 h; dosed: Perfluorooctanoic acid; 12 mg/kg; oral; Male; Harlan Sprague Dawley"}, "Rat [18]": {"tested_on": "Rat", "assay": "concentration in kidney after dosing", "conditions": "6 h; dosed: Perfluorooctanoic acid; 12 mg/kg; oral; Male; Harlan Sprague Dawley", "remark": "listed apart in the source"}, "Rat [19]": {"tested_on": "Rat", "assay": "concentration in kidney after dosing", "conditions": "24 h; dosed: Perfluorooctanoic acid; 80 mg/kg; oral; Female; Harlan Sprague Dawley"}, "Rat [20]": {"tested_on": "Rat", "assay": "concentration in plasma after dosing", "conditions": "dosed: 678-39-7, 40 mg/kg, iv, Male, F344"}, "Rat [21]": {"tested_on": "Rat", "assay": "concentration in plasma after dosing", "conditions": "dosed: 678-39-7, 40 mg/kg, iv, Male, F344", "remark": "listed apart in the source"}, "Rat [22]": {"tested_on": "Rat", "assay": "concentration in liver after dosing", "conditions": "0.5 h; dosed: Potassium Perfluorobutane Sulfonate; 20 mg/kg; oral; Female; Harlan Sprague Dawley"}, "Rat [23]": {"tested_on": "Rat", "assay": "concentration in liver after dosing", "conditions": "6 h; dosed: Potassium Perfluorobutane Sulfonate; 20 mg/kg; oral; Male; Harlan Sprague Dawley"}, "Rat [24]": {"tested_on": "Rat", "assay": "concentration in brain after dosing", "conditions": "3 h; dosed: Potassium Perfluorobutane Sulfonate; 20 mg/kg; oral; Male; Harlan Sprague Dawley"}, "Rat [25]": {"tested_on": "Rat", "assay": "concentration in plasma after dosing", "conditions": "dosed: Potassium Perfluorobutane Sulfonate, 4 mg/kg, iv, Male, F344"}, "Rat [26]": {"tested_on": "Rat", "assay": "concentration in plasma after dosing", "conditions": "0.5 h; dosed: Potassium Perfluorobutane Sulfonate; 4 mg/kg; iv; Male; F344"}, "Rat [27]": {"tested_on": "Rat", "assay": "concentration in kidney after dosing", "conditions": "6 h; dosed: Potassium Perfluorobutane Sulfonate; 20 mg/kg; oral; Male; Harlan Sprague Dawley"}, "rat [28]": {"tested_on": "rat", "conditions": "dosed: benzo[a]pyrene, 1 mg/kg, iv, male, Sprague Dawley"}, "monkey": {"tested_on": "monkey", "assay": "concentration in blood after dosing; negative times count back from the end of exposure", "conditions": "dosed: methanol, 1200 ppm, inhalation, duration: 6 hr, male, Macaca mulatta", "summary_of_the_method": "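Data points giving concentration or amount against time came from published in vivo toxicokinetic studies and from two structured collections. PubMed searching, classifier screening and manual review located the studies. Most points were digitised from plot screenshots using WebPlotDigitizer, the rest were copied from tables, and all keep their reported units.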"}}, "data": [{"compound": "COc1ccc(C(=O)c2ccccc2)c(O)c1", "note": "[2-Hydroxy-4-methoxybenzophenone]", "values": [{"measurement": "concentration in plasma", "setting": "Rat [1]; 10 min", "result": 17.3, "unit": "ng/mL"}, {"measurement": "concentration in plasma", "setting": "Rat [1]; 3 h", "result": 21.2, "unit": "ng/mL"}, {"measurement": "concentration in plasma", "setting": "Rat [2]; 10 min", "result": 52.4, "unit": "ng/mL"}, {"measurement": "concentration in plasma", "setting": "Rat [2]; 10 h", "result": 27.5, "unit": "ng/mL"}, {"measurement": "concentration in plasma", "setting": "Mouse", "result": 35.5, "unit": "ng/mL"}]}, {"compound": "O=N[O-]", "note": "[Nitrite]", "values": [{"measurement": "concentration in plasma", "setting": "Rat [3]", "result": 8200, "unit": "ng/mL"}, {"measurement": "concentration in plasma", "setting": "Rat [4]", "result": 2600, "unit": "ng/mL"}, {"measurement": "concentration in plasma", "setting": "Rat [5]", "result": 8500, "unit": "ng/mL"}, {"measurement": "concentration in plasma", "setting": "Rat [6]", "result": 11600, "unit": "ng/mL"}, {"measurement": "concentration in plasma", "setting": "Rat [7]; 10 min", "result": 15400, "unit": "ng/mL"}, {"measurement": "concentration in plasma", "setting": "Rat [7]; 1.25 h", "result": 2000, "unit": "ng/mL"}, {"measurement": "concentration in plasma", "setting": "Rat [8]", "result": 26600, "unit": "ng/mL"}]}, {"compound": "O=C(O)C(F)(F)C(F)(F)C(F)(F)C(F)(F)C(F)(F)C(F)(F)C(F)(F)F", "note": "[Perfluorooctanoic acid]", "values": [{"measurement": "concentration in liver", "setting": "Rat [9]", "result": 579, "unit": "ng/g"}, {"measurement": "concentration in liver", "setting": "Rat [10]", "result": 10000, "unit": "ng/g"}, {"measurement": "concentration in liver", "setting": "Rat [11]", "result": 50700, "unit": "ng/g"}, {"measurement": "concentration in liver", "setting": "Rat [12]", "result": 300, "unit": "ng/g"}, {"measurement": "concentration in liver", "setting": "Rat [13]", "result": 59900, "unit": "ng/g"}, {"measurement": "concentration in kidney", "setting": "Rat [14]", "result": 365, "unit": "ng/g"}, {"measurement": "concentration in kidney", "setting": "Rat [15]", "result": 175000, "unit": "ng/g"}, {"measurement": "concentration in kidney", "setting": "Rat [16]", "result": 37600, "unit": "ng/g"}, {"measurement": "concentration in kidney", "setting": "Rat [17]", "result": 36800, "unit": "ng/g"}, {"measurement": "concentration in kidney", "setting": "Rat [18]", "result": 43100, "unit": "ng/g"}, {"measurement": "concentration in kidney", "setting": "Rat [19]", "result": 12300, "unit": "ng/g"}, {"measurement": "concentration in plasma", "setting": "Rat [20]; 0.25 h", "result": 465, "unit": "ng/mL"}, {"measurement": "concentration in plasma", "setting": "Rat [20]; 0.5 h", "result": 220000, "unit": "ng/mL"}, {"measurement": "concentration in plasma", "setting": "Rat [20]; 6 h", "result": 1540, "unit": "ng/mL"}, {"measurement": "concentration in plasma", "setting": "Rat [20]; 24 h", "result": 1640, "unit": "ng/mL"}, {"measurement": "concentration in plasma", "setting": "Rat [21]; 0.25 h", "result": 276000, "unit": "ng/mL"}, {"measurement": "concentration in plasma", "setting": "Rat [21]; 6 h", "result": 77700, "unit": "ng/mL"}, {"measurement": "concentration in plasma", "setting": "Rat [21]; 48 h", "result": 31.9, "unit": "ng/mL"}]}, {"compound": "O=S(=O)([O-])C(F)(F)C(F)(F)C(F)(F)C(F)(F)F.[K+]", "note": "[Potassium Perfluorobutane Sulfonate]", "values": [{"measurement": "concentration in liver", "setting": "Rat [22]", "result": 48000, "unit": "ng/g"}, {"measurement": "concentration in liver", "setting": "Rat [23]", "result": 51600, "unit": "ng/g"}, {"measurement": "concentration in brain", "setting": "Rat [24]", "result": 754, "unit": "ng/g"}, {"measurement": "concentration in plasma", "setting": "Rat [25]; 0.5 h", "result": 19100, "unit": "ng/mL"}, {"measurement": "concentration in plasma", "setting": "Rat [25]; 12 h", "result": 1620, "unit": "ng/mL"}, {"measurement": "concentration in plasma", "setting": "Rat [26]", "result": 12500, "unit": "ng/mL"}, {"measurement": "concentration in kidney", "setting": "Rat [27]", "result": 13100, "unit": "ng/g"}]}, {"compound": "c1ccc2c(c1)cc1ccc3cccc4ccc2c1c34", "note": "[benzo[a]pyrene]", "values": [{"measurement": "amount in urine after dosing", "setting": "rat [28]; 2.991 h", "result": 1.11, "unit": "ng"}, {"measurement": "amount in urine after dosing", "setting": "rat [28]; 6.006 h", "result": 1.15, "unit": "ng"}, {"measurement": "amount in urine after dosing", "setting": "rat [28]; 24 h", "result": 1.15, "unit": "ng"}]}, {"compound": "CO", "note": "[methanol]", "values": [{"measurement": "concentration in blood", "setting": "monkey; 0.9399 h", "result": 16100, "unit": "ng/mL"}, {"measurement": "concentration in blood", "setting": "monkey; 1.959 h", "result": 9030, "unit": "ng/mL"}, {"measurement": "concentration in blood", "setting": "monkey; 2.967 h", "result": 4920, "unit": "ng/mL"}, {"measurement": "concentration in blood", "setting": "monkey; 4.499 h", "result": 3110, "unit": "ng/mL"}, {"measurement": "concentration in blood", "setting": "monkey; 6.031 h", "result": 903, "unit": "ng/mL"}, {"measurement": "concentration in blood", "setting": "monkey; -98 s, during exposure", "result": 26900, "unit": "ng/mL"}, {"measurement": "concentration in blood", "setting": "monkey; -3.07 h, during exposure", "result": 21000, "unit": "ng/mL"}, {"measurement": "concentration in blood", "setting": "monkey; -5.081 h, during exposure", "result": 8330, "unit": "ng/mL"}, {"measurement": "concentration in blood", "setting": "monkey; -5.593 h, during exposure", "result": 4820, "unit": "ng/mL"}]}]}
